Experimental data taken from ChEMBL document CHEMBL1142616, “New diketopiperazine alkaloids from Penicillium fellutanum” (J Nat Prod, 2000).
Active and inactive are the calls of the source.

Key:
Type in all cases: functional, cell-based
L929 = experiment: Cytotoxicity against mouse L929 cells after 72 hrs
Summary of the method: (§1)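 Cells were exposed for 72 h of cultivation; L-929 mouse fibroblasts and HeLa human cells grown adherent, K-562 human leukemia cells grown nonadherent. Result given as IC50 in µg/mL.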

K562 = experiment: Cytotoxicity against human K562 cells after 72 hrs; summary of the method: as §1
HeLa = experiment: Cytotoxicity against human HeLa cells after 72 hrs; summary of the method: as §1

Measured: Activity

C=CC(C)(C)c1[nH]c2ccccc2c1C[C@@H]1NC(=O)[C@H](Cc2c(C(C)(C)C=C)[nH]c3ccccc23)NC1=O
inactive: all assays above

C=CC(C)(C)c1[nH]c2ccccc2c1C[C@@H]1NC(=O)[C@H](Cc2c[nH]c3ccccc23)NC1=O
inactive: all assays above

O=C1N[C@@H](Cc2c[nH]c3ccccc23)C(=O)N[C@H]1Cc1c[nH]c2ccccc12
inactive: all assays above
